core dimer inh = inhibitors of HCV core protein dimerization, primary screen, biochemical, TR-FRET, high-throughput | TR-FRET GST/Flag-core106 dimerization, 1536-well | inhibition, % at 5 µM | 300,000 tested, 0.33% active;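 active = inhibition above the mean of all tested compounds plus 3 SD, set per screening campaign, cut at about 45% in these data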
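System: GST-tagged and Flag-tagged HCV core protein residues 1-106 / Input: core106 proteins, GST 13.5 nM and Flag 17 nM / Buffer or medium: KF-containing HEPES buffer, pH 7.45, DTT, CHAPS, BSA / Probe or stimulus: Eu-anti-GST and XL665-anti-Flag labelled anti-tag antibodies / Schedule: 4 h, 22.5 °C incubation / Technique: TR-FRET 671 and 617 nm emission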
HCV NS3 hel inh = inhibitors of HCV NS3 helicase, primary screen, biochemical, Cy5 molecular beacon fluorescence; inhibition, % at 10.9 µM; NS3 helicase DNA unwinding; Hepatitis C virus NS3 helicase; 290,000 tested, 0.56% active;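 active = inhibition above the mean of all tested compounds plus 3 SD, set per campaign, cut at about 35% in these data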;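 note: 0% = DMSO wells and 100% = thioflavine S control wells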
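System: HCV NS3 helicase fragment; control set: DMSO and thioflavine S; technique: Cy5 fluorescence at 0 and 60 min, beacon hairpin quenching; reagent: beacon DNA duplex substrate plus ATP; replicates: singlicate; schedule: 1 h reaction at 25 °C, ATP-initiated; medium: MOPS buffer pH 6.5 with MgCl2, DTT, Tween20, BSA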
PABP polyA inh = PABP poly(A) RNA binding inhibitors, primary screen, biochemical, fluorescence polarization, uHTS. Polyadenylate-binding protein 1 (Homo sapiens), P11940. inhibition, % at 35 µM. 290,000 tested, 1% active;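 note: calls also rest on retests at 20 µM and on dose response follow-up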
Target sequence (P11940 whole entry, looked up): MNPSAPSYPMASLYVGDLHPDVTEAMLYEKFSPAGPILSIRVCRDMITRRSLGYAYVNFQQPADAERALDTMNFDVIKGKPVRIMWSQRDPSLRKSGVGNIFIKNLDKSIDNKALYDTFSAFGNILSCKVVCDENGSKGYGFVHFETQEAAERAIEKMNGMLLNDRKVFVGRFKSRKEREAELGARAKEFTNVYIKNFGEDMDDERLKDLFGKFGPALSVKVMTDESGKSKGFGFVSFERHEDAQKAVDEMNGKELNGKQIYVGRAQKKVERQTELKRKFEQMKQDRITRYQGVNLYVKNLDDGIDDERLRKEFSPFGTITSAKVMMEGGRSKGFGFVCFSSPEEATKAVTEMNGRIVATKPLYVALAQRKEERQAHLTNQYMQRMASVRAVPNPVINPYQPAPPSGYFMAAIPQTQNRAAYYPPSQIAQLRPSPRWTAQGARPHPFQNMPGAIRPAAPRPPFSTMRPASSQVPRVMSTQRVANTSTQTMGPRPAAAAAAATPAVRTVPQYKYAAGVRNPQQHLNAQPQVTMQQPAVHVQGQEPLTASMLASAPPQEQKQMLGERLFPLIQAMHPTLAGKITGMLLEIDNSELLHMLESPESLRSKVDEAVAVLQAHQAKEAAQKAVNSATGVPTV
DNA FID counter = compounds displacing fluorescent DNA intercalator, primary screen, artefact control for HCV NS3 helicase inhibitor project, biochemical, FID fluorescence; DNA fluorescent intercalator displacement; inhibition, % at 7.9 µM; 290,000 tested, 0.17% active; in the data active = inhibition above about 37%;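 note: 0% = vehicle and 100% = reference compound; higher means more ethidium bromide displaced from hairpin DNA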
eIF4H FP inh = human eIF4H binding inhibitors, primary screen, translation initiation inhibitor project, biochemical, uHTS, fluorescence polarization; Eukaryotic translation initiation factor 4H (Homo sapiens), Q15056; eIF4H fluorescence polarization binding assay; inhibition, % at 35 µM; 290,000 tested, 0.94% active; AID 2012, 2009;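 note: calls also rest on retests at 20 µM and on dose response follow-up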
MLLE-PAM2 inh = inhibitors of PABP1 MLLE–PAM2 peptide binding, primary screen, biochemical, fluorescence polarization, FITC-PAM2, GST-MLLE; Polyadenylate-binding protein 1 (Homo sapiens), P11940; inhibition, % at 20 µM; 360,000 tested, 0.36% active; AID 588489, 2011; in the data active = inhibition above about 35%, passing the limit was not always enough;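 note: plate controls were DMSO wells with GST-MLLE for no effect and wells lacking GST-MLLE protein for full effect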
The depositor's hits bear a star; ? = inconclusive; nt = not tested or not shown. Sampled rows, rich in hits. Any-hit rate of the full collection: about 2%. Unless noted, the rule behind the calls is not given here.

SMILES	core dimer inh	HCV NS3 hel inh	PABP polyA inh	DNA FID counter	eIF4H FP inh	MLLE-PAM2 inh
CCCCCc1c2c(cc(O)c1C(=O)O)OC(=O)c1c(cc(OC)cc1C(=O)CCCC)O2	8.2	5.7	25.2*	-6.4	61.8	-6.2
CCCc1cc(C(=O)N2CCC(n3nccc3NC(=O)c3ccc(OC)cc3)CC2)no1	-2.5	0.0	-4.5	-35.1	-3.7	-6.7
CCCCCOC(=O)Nc1ccc(S(=O)(=O)Nc2cccc([N+](=O)[O-])c2)cc1	3.9	6.4	4.3	9.2	4.3	2.9
CCN1C/C(=C/c2cccs2)c2nc3ccccc3c(C(=O)O)c2C1	-6.5	-29.3	72.3*	-1.8	61.6*	46.4
O=C1N/C(=N\S(=O)(=O)Cc2ccccc2)S/C1=C/c1cccc([N+](=O)[O-])c1	0.1	23.4	9.0	-11.3	-7.4	4.5
CCCC(=O)Nc1nc(-c2ccc(Cl)s2)cs1	7.0	-7.1	-9.1	-2.3	-2.6	5.4
O=C1CSC2=NCN(c3ccc4c(c3)OCO4)CN12	0.2	-7.9	-5.5	3.3	-3.3	7.7
COc1ccc([C@H]2CC(=O)C=C(c3cc(OC)ccc3OC)C2)cc1	nt	nt	nt	nt	nt	-3.9
CN1/C(=C\C=C(/C#N)C(=O)Nc2ccccc2F)C(C)(C)c2ccccc21	2.8	3.7	7.9*	-0.5	73.7	-102.2
C=C(C)C(=O)Nc1cccc(C2=NOC3(C2)C[C@H](C(N)=O)N(C(=O)/C=C/C)C3)c1 (stereo partly specified)	-86.0	nt	68.4*	nt	87.8*	2.6
CCCCCCN1CCN(C2CN(Cc3ccc([N+](=O)[O-])cc3)S(=O)(=O)C2)CC1 (stereo unspecified)	nt	nt	nt	nt	nt	0.8
C(C#CCN1CCOCC1)#CCN1CCOCC1	nt	nt	nt	nt	nt	-3.3
CCCCc1cn([C@@H](CCCCN)C(=O)N2CCNCC2)nn1	-4.2	2.7	?	6.0	?	48.7*
CCOc1ccc(Br)cc1S(=O)(=O)NCC(c1ccc(OC)cc1)N1CCOCC1 (stereo unspecified)	nt	nt	nt	nt	nt	-1.6
CCc1nc2ccc(C(=O)N3CCN(S(=O)(=O)CC)CC3)cn2c1N(C)C(=O)c1cccc(OC)c1	nt	nt	nt	nt	nt	12.2
COc1ccc(/C=N/Nc2ccccn2)c(OC)c1OC	-4.6	18.0	61.2*	-1.5	1.9*	1.7
CN1C(=O)c2c(sc3c2CCCC3)NC1c1ccccc1O (stereo unspecified)	55.2*	20.3	12.9	-7.6	6.6	nt
Cc1c(C(=O)NCc2ccccc2C(F)(F)F)sc(=O)n1Cc1ccc(S(=O)(=O)N(C)C)cc1	nt	nt	nt	nt	nt	1.2
COc1ccc2nc(C(F)(F)Cl)c(C#N)c(N)c2c1	-5.6	-7.3	5.1	3.3	2.5	-13.2
Cc1ccc(C(=O)N2CCN(S(=O)(=O)c3ccccc3[N+](=O)[O-])CC2)o1	-8.5	-0.8	-7.4	-5.9	51.2*	-9.4
Cc1cccc(/C=N/NC(=O)Cn2nc(C)cc2C)n1	2.7	1.4	3.8*	-4.0	102.5*	3.8
NC(N)=NS(=O)(=O)c1ccc(NC(=S)NC(=O)/C=C/c2ccccc2)cc1	6.4	-2.4	6.0	-4.4	-3.2	30.1
O=C(Nc1cc2c(oc1=O)CCCC2=O)c1ccc(Cl)cc1	16.1	19.6	49.6*	-4.9	73.7*	0.1
NS(=O)(=O)c1ccc(-c2ccc(/C=N/Nc3ccc(C(=O)O)cc3)o2)cc1	-22.2	24.9	33.3	-15.4	56.4*	-39.9
CCCCOc1ccc(C2OC34CCCCC3C(C#N)(C#N)C2(C#N)C(=N)O4)cc1 (stereo unspecified)	4.2	0.0	?	-3.5	?	81.5
SMILES	core dimer inh	HCV NS3 hel inh	PABP polyA inh	DNA FID counter	eIF4H FP inh	MLLE-PAM2 inh
O=C(/C=C/c1ccoc1)c1ccccc1O	-9.2	-1.5	-6.5	-1.2	24.7	-4.5
N#Cc1ccc(C23CC4(C2)[C@H](CN(P(=O)(c2ccccc2)c2ccccc2)[C@@H]4c2ccccc2)C3c2ccc(Cl)nc2)cc1 (stereo partly specified)	53.4*	nt	-3.3	nt	-9.9	2.2
O=C(/C=C/c1cn(CC(O)CN2CCOCC2)c2ccccc12)c1cccs1 (stereo unspecified)	0.1	-31.5	44.3*	-7.5	97.7	nt
Oc1c(Cl)cc(Cl)cc1C=Nc1ccc2c(c1)OCCO2	11.3	1.0	51.1*	-4.1	16.2*	-45.9
CCOC(=O)C1=C(C)NC(C)=C(C(=O)OCC)C1c1ccc(O)cc1	-4.9	7.7	81.7*	-15.1	7.4*	-3.9
CCN(CC)C(=O)C1=C(C)N(CCCN2CCCC2=O)C(=O)C(CC(=O)NCc2cccs2)C1 (stereo unspecified)	nt	nt	nt	nt	nt	19.3
CN(C)c1ccc(S(=O)(=O)NCC(=O)N2CCN(S(=O)(=O)c3cccc(F)c3)CC2)cc1[N+](=O)[O-]	nt	nt	nt	nt	nt	22.0
O=C(O)c1cccc(NC(=S)N/N=C/c2ccccc2OCc2cccc(Br)c2)c1	nt	24.0	-9.5	-21.4	53.2*	35.9
CC(=O)Oc1ccccc1/C=C/c1ccc2ccccc2[n+]1C	-4.8	-14.4	72.8*	2.6	18.5	-113.8
COc1cc(C(=O)NC(=S)Nc2ccc(NC(=O)c3ccco3)cc2)cc(OC)c1OC	1.1	5.7	0.5	-14.2	5.8	36.2*
CC(C)(C)[C@H]1COC(=O)[C@H](NC(=O)OCC2c3ccccc3-c3ccccc32)C/C=C\C[C@@H](CC(=O)N(CCO)Cc2ccccc2)C(=O)N1	nt	nt	nt	nt	nt	2.7
C[C@H](CO)N1C[C@H](C)[C@H](CN(C)S(C)(=O)=O)OCc2cnnn2CCCC1=O	nt	nt	nt	nt	nt	-2.5
O=C(O)c1cccc(Nc2c([N+](=O)[O-])c(=O)oc3ccccc23)c1	2.8	2.2	-1.4	0.6	-5.2	5.7
Cc1ccc(N2C(=O)SC(N(CC(=O)O)c3cccc(C)c3)C2=O)cc1 (stereo unspecified)	-3.6	-7.5	0.9	0.4	-0.7	26.4
CCCCCNc1nc(NCCCO)c(C#N)c2c1CN(C)CC2	-13.0	0.9	119.8	6.7	127.2	18.9
O=C(/C=C/c1ccco1)NCc1ccco1	6.8	29.5	59.6*	-7.3	86.2*	-10.7
NC(=S)c1cnn2c(-c3cccc(C(F)(F)F)c3)ccnc12	-3.4	-0.1	1.6	-9.4	-4.3	38.5*
CCNC(=O)C1(C)CCCN(Cc2csc(-c3ccccc3)n2)C1 (stereo unspecified)	nt	nt	nt	nt	nt	-0.4
